Most compounds without a hit are left out; they make up all but 1.5% or so of the library.
INS-1E GSIS act: GLuc luminescence reporter in INS-1E cells, primary screen for activators of glucose-dependent secretion of insulin. INS-1E GLuc reporter insulin secretion, 2-3 h. activation, % at 16.6 µM. actives 0.61% (n = 370,000). AID 743287;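 active means lowest replicate activation of at least 40%, so every replicate reaches that level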
SIRT5 inh: blocks human SIRT5 desuccinylation of peptide. Q9NXA8. Purified SirT5, succinyl-peptide AMC, trypsin-coupled fluorescence. inhibition, % at 15 µM. actives 1.1% (n = 330,000); in the data active means inhibition above about 15%
ERp5 inh: ERp5 (human) disulfide isomerase inhibition; Q15084; ERp5 insulin aggregation, absorbance 650 nm, 90 min; inhibition, % at 9.99 µM; actives 0.05% (n = 350,000); AID 651711;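 active means mean replicate inhibition above about 25%, with every replicate also reaching it, limit read from the data, passing the limit was not always enough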
Target sequence (Q15084 whole entry, looked up): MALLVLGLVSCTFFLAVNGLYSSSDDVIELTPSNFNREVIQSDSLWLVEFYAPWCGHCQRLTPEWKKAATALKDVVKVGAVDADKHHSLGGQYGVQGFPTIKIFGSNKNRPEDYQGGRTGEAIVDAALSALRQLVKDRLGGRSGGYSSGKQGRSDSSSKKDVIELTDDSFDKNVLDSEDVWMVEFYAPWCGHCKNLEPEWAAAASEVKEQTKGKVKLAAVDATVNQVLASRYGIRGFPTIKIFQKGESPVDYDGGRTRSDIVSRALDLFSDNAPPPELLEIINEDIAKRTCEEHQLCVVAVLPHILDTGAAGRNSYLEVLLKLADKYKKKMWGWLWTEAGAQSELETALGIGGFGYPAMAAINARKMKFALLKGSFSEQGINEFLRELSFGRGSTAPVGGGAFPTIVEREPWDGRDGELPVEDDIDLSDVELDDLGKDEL
PDI turbidity: PDI (human) enzyme inhibition; P07237; PDI insulin aggregation turbidity, A650, 90 min; inhibition, % at 10 µM; actives 0.052% (n = 350,000); AID 588391;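 active means mean inhibition across replicates of 30% or more, whatever share of single replicates reach that level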
S100A4 MyoIIA: S100A4-myosin IIA interaction inhibition; P26447; S100A4/TAMRA-MyoIIA peptide fluorescence polarization; inhibition, % at 10.7 µM; actives 0.14% (n = 360,000); AID 652163;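 active means mean inhibition of at least 70% across replicates, with every replicate also reaching that level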
Target sequence (P26447 whole entry, looked up): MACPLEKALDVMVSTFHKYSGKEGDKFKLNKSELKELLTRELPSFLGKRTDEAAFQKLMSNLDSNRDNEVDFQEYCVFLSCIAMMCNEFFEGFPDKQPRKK
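incubation = readout 5 min after mixing, signal stable up to 60 min | system = S100A4 monomer protein | buffer or medium = HEPES pH 7.2 with CaCl2, KCl, NaCl, DTT, Triton | benchmarks = neutral control DMSO, positive control TFP | also added = fluorescent myosin IIA peptide, 5 nM | compound dosing = one concentration per compound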
Large screens that a line does not name were inactive.

C[C@@H]1CN([C@@H](C)CO)C(=O)Cc2cc(NS(=O)(=O)c3ccc(F)cc3)ccc2O[C@@H]1CN(C)C(=O)NC1CCCCC1	SIRT5 inh 19 (no result: PDI turbidity)
COc1ccc2c(CC(=O)NNC(=O)c3ccc(C)cc3)coc2c1	SIRT5 inh 21 (no result: INS-1E GSIS act)
CNC[C@H]1Oc2ncc(Br)cc2C(=O)N([C@H](C)CO)C[C@H]1C	none (no result: PDI turbidity)
O=C(CSc1ccc(Cl)cc1)N1N=CCC1c1ccccc1 (stereo not drawn)	none (no result: INS-1E GSIS act)
N#CCc1nn2c(-c3ccccc3)ccnc2c1C#N	INS-1E GSIS act 46
COc1cccc(CN(C)C[C@@H]2OCc3ccccc3-c3c(n(C)c4ccccc34)C(=O)N([C@H](C)CO)C[C@H]2C)c1	SIRT5 inh 29 (no result: PDI turbidity)
C[C@H]1CN([C@@H](C)CO)C(=O)c2cc(NC(=O)CCCCCC(=O)Nc3ccccc3N)ccc2O[C@H]1CN(C)Cc1ccc(Oc2ccccc2)cc1	SIRT5 inh 17 (no result: PDI turbidity)
C[C@H](CO)N1C[C@H](C)[C@@H](CN(C)CC2CCCCC2)Oc2ccc(NS(=O)(=O)c3ccccc3)cc2C1=O	none (no result: PDI turbidity)
CCc1nnc(NC(=O)CSc2ncnc3scc(-c4ccc(C)cc4)c23)s1	none (no result: INS-1E GSIS act, SIRT5 inh, ERp5 inh, S100A4 MyoIIA)
Cc1ccc(S(=O)(=O)Nc2ccc3c(c2)CC(=O)N([C@@H](C)CO)C[C@@H](C)[C@H](CN(C)C(=O)Nc2ccc(F)cc2)O3)cc1	none (no result: PDI turbidity)
CN1c2ccc(-c3ccccc3)cc2[C@H]2[C@H](CCN2S(=O)(=O)c2ccccc2F)[C@H]1CO	none (no result: PDI turbidity)
Cc1cc(C(C)(C)CC(C)(C)C)ccc1OCCOCC[N+](C)(C)Cc1ccccc1	INS-1E GSIS act 333
Cc1ccccc1C(=O)NC(=S)NCCC1=CCCCC1	SIRT5 inh 35
CN(C)CC#Cc1ccc([C@@H]2[C@H]3CN(C(=O)Cc4cccnc4)CC(=O)N3[C@H]2CO)cc1	none (no result: PDI turbidity)
COc1cccc(C(=O)c2cc3cc(Cl)ccc3[nH]2)c1	none
N#Cc1c(SCC(=O)Nc2nccs2)sc2c(O)cc(=O)[nH]c12	SIRT5 inh 26
Nc1ccc(-c2c3ccc(=O)cc-3oc3cc(O)ccc23)cc1C(=O)O	SIRT5 inh 19
C[C@@H]1CCCCO[C@H](CN(C)C(=O)C2CCCCC2)[C@@H](C)CN([C@@H](C)CO)C(=O)c2cc(NS(=O)(=O)c3ccc(F)cc3)ccc2O1	SIRT5 inh 17 (no result: PDI turbidity)
C[C@@H]1CN([C@@H](C)CO)C(=O)CCCn2cc(nn2)CO[C@@H]1CN(C)Cc1ccc2c(c1)OCCN2C	none (no result: PDI turbidity)
Cc1ccc(S(=O)(=O)Nc2ccc3c(c2)C(=O)N([C@H](C)CO)C[C@H](C)[C@H](CN(C)S(=O)(=O)c2ccc(F)cc2)OCCCC[C@H](C)O3)cc1	SIRT5 inh 17 (no result: PDI turbidity)
Cc1cc(C)c2nc(C)cc(N/N=C/c3ccc(O)cc3)c2c1	none
O=C1c2ccccc2C(=O)N1Cc1ccccn1	none
O=C(NCc1ccccn1)C1CCC(=O)N(Cc2ccc(Cl)cc2)C1 (stereo not drawn)	SIRT5 inh 37.5
COc1ccc(C(=O)NCC(=O)OCc2ccc(F)cc2)cc1	none
COc1ccc(-c2cnc3c(c2)C(=O)N([C@@H](C)CO)C[C@@H](C)[C@H](CN(C)C(=O)Cc2ccccc2)O3)cc1	none (no result: PDI turbidity)
CCOC(=O)c1cn(-c2ccccc2)nc1-c1cccnc1	none (no result: INS-1E GSIS act, SIRT5 inh, ERp5 inh, S100A4 MyoIIA)
COC(=O)C1=C(C)N(Cc2cccc(C(F)(F)F)c2)C(=NCc2ccc(C(F)(F)F)cc2)NC1c1ccccc1C(F)(F)F (stereo not drawn)	none (no result: PDI turbidity)
C[C@@H]1CCCCO[C@H](CN(C)Cc2ccc(C(F)(F)F)cc2)[C@H](C)CN([C@H](C)CO)C(=O)c2cc(NS(=O)(=O)c3ccc(F)cc3)ccc2O1	SIRT5 inh 16.7 (no result: PDI turbidity)
CCOc1ccc(CCNC(=O)COC(=O)/C=C/c2ccccc2OC)cc1OCC	INS-1E GSIS act 47
C[C@H](CO)N1C[C@H](C)[C@@H](CN(C)Cc2ccncc2)Oc2c(NC(=O)Nc3ccc4c(c3)OCO4)cccc2C1=O	none (no result: PDI turbidity)
CC(=O)Nc1cccc2c1O[C@@H](CN(C)S(C)(=O)=O)[C@H](C)CN(C)C2=O	none (no result: SIRT5 inh, ERp5 inh, PDI turbidity, S100A4 MyoIIA)
COc1ccc(-c2ccccc2[C@@H]2[C@@H](C#N)N(C(=O)c3cccnc3)[C@@H]2CO)cc1	none (no result: SIRT5 inh, ERp5 inh, PDI turbidity, S100A4 MyoIIA)
C[C@@H]1CN([C@H](C)CO)C(=O)c2cc(NS(=O)(=O)c3ccc(F)cc3)ccc2O[C@@H](C)CCCCO[C@@H]1CN(C)CC1CCCCC1	SIRT5 inh 19 (no result: PDI turbidity)
Cc1ccc(OCCSc2nc3ccccc3n2CCC(=O)O)cc1	SIRT5 inh 21
Cc1cc2nc3ccc(N(C)C)cc3nc2cc1N	S100A4 MyoIIA 178 (no result: INS-1E GSIS act, ERp5 inh)
O=C1C(Nc2ccc(O)cc2)=C/C(=N/S(=O)(=O)c2cccs2)c2ccccc21	none
COc1cccc(S(=O)(=O)Nc2ccc3c(c2)[C@H]2C[C@@H](CC(=O)N4CCCCC4)O[C@@H](CO)[C@H]2O3)c1	none (no result: PDI turbidity)
C[C@H]1CN([C@@H](C)CO)C(=O)c2cc(-c3cccc(C#N)c3)cnc2O[C@H]1CN(C)Cc1cncnc1	none (no result: PDI turbidity)
CC(C)CC#Cc1ccc2c(c1)O[C@@H](CN(C)Cc1cccc(F)c1)[C@@H](C)CN([C@H](C)CO)S2(=O)=O	none (no result: PDI turbidity)
Cc1ccc(S(=O)(=O)Nc2ccc3c(c2)C(=O)N([C@@H](C)CO)C[C@@H](C)[C@H](CN(C)Cc2ccc(C(F)(F)F)cc2)OCCCC[C@H](C)O3)cc1	none (no result: PDI turbidity)
COc1ccc(NC(=O)N(C)C[C@H]2Oc3ncc(C#CCN(C)C)cc3C(=O)N([C@@H](C)CO)C[C@@H]2C)cc1	SIRT5 inh 22 (no result: PDI turbidity)
COc1ccc(C(=O)N2CCN(c3ccccc3OC)CC2)cc1	none (no result: SIRT5 inh)
COCC(=O)N(C)C[C@H]1Oc2cc(C#CCN(C)C)ccc2S(=O)(=O)N([C@@H](C)CO)C[C@H]1C	S100A4 MyoIIA 112 (no result: PDI turbidity)
Cc1ccc(S(=O)(=O)Nc2ccc3c(c2)C(=O)N([C@H](C)CO)C[C@@H](C)[C@@H](CN(C)Cc2ccc(C(F)(F)F)cc2)OCCCC[C@@H](C)O3)cc1	SIRT5 inh 18 (no result: PDI turbidity)
C[C@@H]1CCCCO[C@@H](CN(C)C(=O)Nc2ccc(F)cc2)[C@@H](C)CN([C@H](C)CO)C(=O)c2cc(NS(=O)(=O)c3cccs3)ccc2O1	none (no result: PDI turbidity)
CCOc1ccccc1NC(=O)COC(=O)CC(C)(C)CC1=NS(=O)(=O)c2ccccc2N1	SIRT5 inh 18
COc1ccc(NC(=O)N(C)C[C@@H]2OCCCC[C@@H](C)Oc3ccc(NC(=O)Nc4ccc(F)cc4)cc3C(=O)N([C@H](C)CO)C[C@@H]2C)cc1	SIRT5 inh 18 (no result: PDI turbidity)
COc1cccc(NC(=O)N(C)C[C@@H]2Oc3cc(/C=C/c4ccccc4)ccc3S(=O)(=O)N([C@@H](C)CO)C[C@H]2C)c1	SIRT5 inh 102 (no result: PDI turbidity)
Cc1ccc(CNC(=O)CCc2ccc(S(=O)(=O)NCC(C)C)cc2)cc1	SIRT5 inh 29.0
COc1ccc(NC(=O)N(C)C[C@H]2OCCCC[C@@H](C)Oc3ccc(NC(=O)Nc4ccc(F)cc4)cc3C(=O)N([C@H](C)CO)C[C@H]2C)cc1	none (no result: PDI turbidity)
